Only some compounds are listed: those with a hit (about 2.5% of all), similar ones and a draw of the others.
HIV Env fusion: blocks HIV Env-driven cell-cell fusion. inhibition, % at 12.3 µM. HeLa-JRFL Env/CEM21 cell fusion, luciferase. 1.1% of 360,000 active;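 active = mean replicate inhibition score of at least 50 and every replicate individually at or above 50; inconclusive = only one of the two criteria met; inactive = mean below 50 and not all replicates reaching 50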;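 also: 0% = plate neutral controls and 100% = maraviroc near 300 nM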
FN deposit inh: fibronectin deposition inhibition | AH1F fibroblasts, Alexa488-fibronectin deposition fluorescence, overnight | inhibition, % at 12.6 µM | 0.086% of 350,000 active | AID 743247;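 active = mean inhibition across replicates of 30% or more, regardless of how many single replicates reach that level; inconclusive = mean under 30% yet at least half of replicates reach 30%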;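 also: positive control wells lacked labelled fibronectin entirely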
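Assay system: AH1F fibroblasts assembling fluorescent fibronectin matrix; Amount: 10000 AH1F cells per well; Buffer or medium: DMEM, 2% serum; Probe or stimulus: Alexa488-fibronectin, 24 nM final in well; Doses: single compound dose, delivered by pin transfer; Incubation: 1 h adhesion, overnight exposure; Measured by: fluorescence 485/525 nm; Read-out: fibronectin deposition inhibition.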
PAX8 inh HTS: PAX8 transcriptional activity inhibition. RMG-I TPO-luciferase reporter, SteadyGlo, 24 h. inhibition, % at 12.6 µM. 1.2% of 360,000 active. AID 652154;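 active = mean replicate inhibition at least 60% with every replicate also reaching 60%; inconclusive = only one of the two criteria is met; inactive = mean below 60% and not all replicates reaching 60%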;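 also: luciferase light reporting Pax8 driven TPO promoter activity; plate controls were median of neutral control wells for no effect and mitoxantrone controls for full effect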
Glyco luc inh: N-linked glycosylation inhibition; 0.23% of 360,000 active; AID 588692; D54 ERlucT glycosylation luciferase reporter, 24 h; percent of 100 nM tunicamycin response; reporter increase, % at 12.5 µM;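 active = mean luciferase reporter signal, scaled so untreated is 0 and the glycosylation-blocking control 100, at or above a set limit in every replicate; inconclusive = mean reaches the limit but not every replicate does; inactive = mean below the limit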;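 also: luciferase carries N-glycosylation sites so blocking glycosylation raises the light; 0% = median of neutral control wells and 100% = median of 100 nM tunicamycin wells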
EWS-Fli inh: EWS/Fli transcriptional activity inhibition; A673 NR0B1-luciferase reporter, viability-normalised; inhibition, % at 12.6 µM; 0.67% of 350,000 active; AID 651661;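 active = mean inhibition of at least 50% after viability correction, with every replicate also passing that limit; inconclusive = mean reaches 50% but only one of two replicates passes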;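 also: firefly luciferase signal divided by Alamar Blue viability fluorescence both relative to DMSO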
AF4-AF9 inh: MLL-AF4/AF9 protein interaction inhibition | P42568 | inhibition, % at 10 µM | AlphaScreen, biotin-AF4 peptide binding to FLAG-AF9 | 0.47% of 350,000 active | AID 651704;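 active = every replicate reaching a set inhibition limit, whatever the replicate mean, cut at about 25% in these data; inconclusive = mean inhibition reaches that limit but some replicates miss it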;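 also: 0% = plate neutral control median and 100% = total signal loss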
Target sequence (P42568 whole entry, looked up): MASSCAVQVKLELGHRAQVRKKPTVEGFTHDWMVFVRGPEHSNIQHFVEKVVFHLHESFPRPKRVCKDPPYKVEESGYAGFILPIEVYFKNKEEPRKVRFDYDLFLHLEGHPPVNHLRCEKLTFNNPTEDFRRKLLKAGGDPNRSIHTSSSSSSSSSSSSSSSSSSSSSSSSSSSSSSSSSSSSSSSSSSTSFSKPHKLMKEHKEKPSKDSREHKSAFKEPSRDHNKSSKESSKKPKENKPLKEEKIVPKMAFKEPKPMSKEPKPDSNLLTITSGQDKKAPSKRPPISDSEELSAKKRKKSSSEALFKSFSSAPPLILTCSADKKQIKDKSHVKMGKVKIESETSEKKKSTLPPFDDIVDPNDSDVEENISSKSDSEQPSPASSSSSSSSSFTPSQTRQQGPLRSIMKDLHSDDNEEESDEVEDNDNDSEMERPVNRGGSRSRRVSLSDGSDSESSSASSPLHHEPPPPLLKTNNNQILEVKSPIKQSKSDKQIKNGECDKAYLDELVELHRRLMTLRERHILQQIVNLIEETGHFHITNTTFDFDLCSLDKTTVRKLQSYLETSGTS
* hit, by the source's call; ? = inconclusive; nt = no result shown; ! = repeats disagree; [ ] = another dose, or the depositor's remark.

SMILES	HIV Env fusion	FN deposit inh	PAX8 inh HTS	Glyco luc inh	EWS-Fli inh	AF4-AF9 inh
Cc1cc(C)c2nc(Nc3nc(CSc4nc5ccccc5[nH]4)cc(=O)[nH]3)nc(C)c2c1	83*	0	28	0	2	nt
C[C@H](CO)N1C[C@H](C)[C@H](CN(C)C(=O)NC2CCCCC2)Oc2cc(C#Cc3ccc(F)cc3)ccc2S1(=O)=O	43[16.7 µM]	-8	91*	nt	6	1
CN1CCN(C(=O)C[C@@H]2C=C[C@H](NC(=O)Cc3ccccn3)[C@H](CO)O2)CC1	5[16.7 µM]	1	12	nt	-10	-2
C[C@@H]1CN([C@@H](C)CO)C(=O)c2cccc(NS(C)(=O)=O)c2O[C@@H]1CN(C)C(=O)Nc1ccccc1	nt	-4	-11	nt	0	-3
CCc1ccc(NC(=O)c2cnn3ccccc23)cc1	27	-6	82*	-19	71*	-6
N#Cc1c([N+](=O)[O-])cc([N+](=O)[O-])cc1S(=O)(=O)Cc1ccccc1	nt	45*	101*	-11	?	0
Cc1cc(/C=N/n2cnnc2)c(C)n1-c1ccc(OCc2ccc(F)cc2)cc1	66*	5	nt	-7	nt	nt
CCOC(=O)/C=C(\C)Sc1cc(=O)oc2ccccc12	23	-2	64*	25*	nt	nt
C[C@H]1CN([C@@H](C)CO)C(=O)c2c(c3ccccc3n2C)-c2ccccc2CO[C@@H]1CN(C)S(=O)(=O)c1ccccc1F	17[16.7 µM]	1	74*	nt	7	6
C[C@@H]1CN([C@@H](C)CO)C(=O)Cc2cc(NC(=O)c3ccncc3)ccc2O[C@H]1CN(C)Cc1ccc(C(=O)Nc2ccccc2N)cc1	33[16.7 µM]	nt	-23	nt	28	-13
COc1ccc(S(=O)(=O)N(C)C[C@H]2OCCCC[C@@H](C)Oc3ccc(NC(=O)Nc4ccc(C(F)(F)F)cc4)cc3C(=O)N([C@@H](C)CO)C[C@@H]2C)cc1	-11[16.7 µM]	nt	55	nt	63*	-9
COC(=O)C1=CN(c2ccc(F)cc2)C(N)=C(C#N)C1c1cccc(F)c1 (stereo not given)	9	10	18	nt	24	nt
OCCN1CCN(c2ncnc3c2sc2nc(N4CCOCC4)c4c(c23)CCC4)CC1	nt	nt	nt	-4	-5	-5
Cc1ccc(C)c(Cn2c(C(=O)OC(C)C)cc3c2ccn3C)c1	30	-10	12	-2	nt	nt
CC(C)CC(=O)NC(c1cccs1)c1ccc2cccnc2c1O (stereo not given)	nt	nt	nt	-10	nt	nt
CC(C)NC(=O)N1C2CN(CC(F)(F)F)CC1C2c1ccc(Br)cc1 (stereo not given)	nt	-9	nt	nt	nt	nt
O=C(CSc1nc(-c2ccco2)cc(C(F)(F)F)n1)Nc1ccccc1C(F)(F)F	74*	-5	nt	16	nt	nt
CC1CN(c2ccc([N+](=O)[O-])c(NCCOc3ccc(Cl)cc3)c2)CC(C)N1 (stereo not given)	-10	3	3	-7	33	21
COc1cc(CCC(=O)Nc2nnc(C)s2)cc(OC)c1OC	-19	13	29	33*	51*	2
O=C(O)CCC(=O)N1CCN(S(=O)(=O)c2ccc3ccccc3c2)CC1	-11	6	-229	0	5	1
C[C@H]1CCCCO[C@@H](CN(C)C(=O)Nc2ccc(C(F)(F)F)cc2)[C@@H](C)CN([C@@H](C)CO)C(=O)c2cc(NS(=O)(=O)c3cccs3)ccc2O1	28[16.7 µM]	nt	62*	nt	14	-1
CCC(=O)N(C)C[C@H]1Oc2cc(/C=C/c3ccccc3)ccc2S(=O)(=O)N([C@@H](C)CO)C[C@H]1C	59*[16.7 µM]	3	nt	nt	0	13
OC(CNCC(c1ccc(Cl)cc1Cl)c1c[nH]c2ccccc12)c1ccccc1 (stereo not given)	37	nt	93*	-17	48	6
COC(=O)C(C)N(C(=O)c1cccc(Cl)c1)c1c(C)cccc1C (stereo not given)	5	-3	nt	-2	nt	nt
COc1cc(/C=C/C2=NNC(=O)CC2)cc(OC)c1OC	73*	4	14	5	5	-1
SMILES	HIV Env fusion	FN deposit inh	PAX8 inh HTS	Glyco luc inh	EWS-Fli inh	AF4-AF9 inh
Cc1cc2c(OCC(O)CNC(C)(C)C)cccc2[nH]1 (stereo not given)	nt	nt	nt	-2	nt	nt
CC1(Cc2ccc(C(F)(F)F)o2)C(=O)Nc2cc(-c3ccc(F)cc3F)ccc21 (stereo not given)	62*	-12	13	-5	2	3
COc1ccccc1C#Cc1ccc([C@H]2[C@@H](CO)N(C(=O)C3CCCC3)[C@H]2C#N)cc1	nt	-3	nt	nt	2	-3
COc1ccc(C#Cc2cnc3c(c2)C(=O)N([C@H](C)CO)C[C@H](C)[C@H](CN(C)C)O3)cc1	-3[16.7 µM]	-2	nt	nt	-5	5
CS(=O)(=O)Nc1ccc2c(c1)[C@@H]1C[C@H](CC(=O)N3CCc4ccccc4C3)O[C@@H](CO)[C@@H]1O2	-7[16.7 µM]	nt	12	nt	4	1
Cc1cc(/C=N/n2cnnc2)c(C)n1-c1ccc(OCc2ccc(Cl)cc2Cl)cc1	nt	nt	nt	-2	nt	nt
CO[C@@H]1CN(C)C(=O)c2cc(NC(=O)C3CCOCC3)ccc2OC[C@H](C)N(Cc2nccs2)C[C@@H]1C	nt	nt	8	nt	-2	-2
CN(C)Cc1cn(CC[C@@H]2CC[C@H](N)[C@@H](CO)O2)nn1	14[16.7 µM]	-12	-3	nt	-2	-3
COc1cc(COC(C)=O)ccc1OC(C)=O	-4[16.7 µM]	nt	-3	nt	-2	-11
O=C1c2cccc3cc([N+](=O)[O-])cc(c23)C(=O)N1CCN1CCCC1	-78	1	90*	-1	69*	-2
CC(Nc1cc(C)cc(C)c1)=[N+](C)CCNS(=O)(=O)c1ccc(Cl)cc1	61*	nt	18	-2	12	2
COc1ccc(-c2nc(CN3CCN(c4cc(C)nc(C)c4)CC3)c(C)o2)c2ccccc12	12	5	22	0	22	26*
COc1cccc(NC(=O)N[C@@H]2CC[C@@H](CC(=O)N3CCOCC3)O[C@H]2CO)c1	8[16.7 µM]	nt	5	nt	-1	-2

Bioassay records from PubChem BioAssay.
